Molecules are shown by their SMILES. pIC50: −log10 of the molar value.

This experiment has as its target T1, P-selectin (Homo sapiens, UniProt P16109).
T1 sequence (P16109 whole entry): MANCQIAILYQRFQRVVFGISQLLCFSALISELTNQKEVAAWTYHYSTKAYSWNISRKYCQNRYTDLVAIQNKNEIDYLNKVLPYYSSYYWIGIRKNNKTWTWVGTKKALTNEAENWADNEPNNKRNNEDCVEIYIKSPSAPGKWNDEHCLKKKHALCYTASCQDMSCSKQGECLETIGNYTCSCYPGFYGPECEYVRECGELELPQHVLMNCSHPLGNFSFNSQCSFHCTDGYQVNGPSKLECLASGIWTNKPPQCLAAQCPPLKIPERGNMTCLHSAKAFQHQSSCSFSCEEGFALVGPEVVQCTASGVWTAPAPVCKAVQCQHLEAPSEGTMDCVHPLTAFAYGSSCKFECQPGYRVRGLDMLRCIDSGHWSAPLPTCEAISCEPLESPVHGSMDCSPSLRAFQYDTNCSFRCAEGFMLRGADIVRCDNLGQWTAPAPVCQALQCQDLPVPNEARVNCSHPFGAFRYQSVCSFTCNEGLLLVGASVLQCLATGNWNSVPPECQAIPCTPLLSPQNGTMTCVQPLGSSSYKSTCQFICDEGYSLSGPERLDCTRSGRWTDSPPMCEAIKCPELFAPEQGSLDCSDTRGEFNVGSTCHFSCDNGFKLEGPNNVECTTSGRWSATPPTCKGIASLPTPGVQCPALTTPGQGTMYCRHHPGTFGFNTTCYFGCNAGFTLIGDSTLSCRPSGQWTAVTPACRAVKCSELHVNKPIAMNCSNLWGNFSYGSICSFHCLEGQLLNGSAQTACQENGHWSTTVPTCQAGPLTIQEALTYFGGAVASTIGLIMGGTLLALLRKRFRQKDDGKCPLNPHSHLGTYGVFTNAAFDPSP
Nature of the experiment: In vitro inhibitory concentration against Selectin P in a cell-free binding assay. In outline: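 Soluble P-selectin receptor globulin (lectin, EGF and two complement repeat domains fused to an Ig tail), premixed with HRP-conjugated goat anti-human IgG. The complex was incubated on sulfatide-coated ELISA plates with or without test compound, 0.5% DMSO final. Read-out was TMB colour at 450 nm. Eight 2-fold dilutions were tested, mean of duplicates, and IC50 was interpolated from the linear part of the log dose-response curve.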
A word on the pIC50: it is the negative decadic logarithm of the IC50, by convention in mol/L. Low readings indicate a large IC50, high ones a small IC50. `CCCCCCCCCCCCC/C=C/[C@@H](O)[C@H](CO[C@@H]1O[C@@H](COS(=O)(=O)O)[C@@H](O)[C@H](OS(=O)(=O)O)[C@@H]1O)NC(=O)CCCCCCCCCCCCCCC`: the negative logarithm of the IC50 (pIC50) was 5.62.
For `CCCCCCCCCCCCC/C=C/[C@@H](O)[C@H](CO[C@@H]1O[C@@H](CO)[C@@H](O)[C@H](OS(=O)(=O)O)[C@@H]1OS(=O)(=O)O)NC(=O)CCCCCCCCCCCCCCC` the value was 7.00; for `CCCCCCCCCCCCC/C=C/[C@@H](O)[C@H](CO[C@@H]1O[C@@H](COS(=O)(=O)O)[C@@H](OS(=O)(=O)O)[C@H](O)[C@@H]1O)NC(=O)CCCCCCCCCCCCCCC`, 5.77.
The result for `CCCCCCCCCCCCC/C=C/[C@@H](OC(=O)c1ccccc1)[C@H](CO[C@@H]1O[C@@H](COS(=O)(=O)O)[C@@H](OC(C)=O)[C@H](OS(=O)(=O)O)[C@@H]1OC(=O)c1ccccc1)NC(=O)CCCCCCCCCCCCCCC` reads 5.89.
The result for `CCCCCCCCCCCCC/C=C\C(O)C(CO)NC(=O)O[C@@H]1O[C@H](CO)[C@H](O)[C@H](O)[C@H]1O` (some centres not stated) [GALACTOCEREBROSIDE] reads below 4.30; that for `CCCCCCCCCCCCC/C=C/[C@@H](O)[C@H](CO[C@@H]1O[C@@H](CO)[C@@H](O)[C@H](OS(=O)(=O)O)[C@@H]1O)NC(=O)CCCCCCCCCCCCCCC`, 6.22; that for `CCCCCCCCCCCCC/C=C/[C@@H](O)[C@H](CO[C@@H]1O[C@@H](CO)[C@@H](OS(=O)(=O)O)[C@H](O)[C@@H]1O)NC(=O)CCCCCCCCCCCCCCC`, 4.90.
Consider `CCCCCCCCCCCCC/C=C/[C@@H](OC(=O)c1ccccc1)[C@H](CO[C@@H]1O[C@@H](COS(=O)(=O)O)[C@@H](O)[C@H](O)[C@@H]1OS(=O)(=O)O)NC(=O)CCCCCCCCCCCCCCC`, for which the negative logarithm of the IC50 (pIC50) is 6.05.
`CCCCCCCCCCCCC/C=C/[C@@H](OC(=O)c1ccccc1)[C@H](CO[C@@H]1O[C@@H](CO)[C@@H](O)[C@H](OS(=O)(=O)O)[C@@H]1OS(=O)(=O)O)NC(=O)CCCCCCCCCCCCCCC` showed a pIC50 of 7.00.
`CCCCCCCCCCCCC/C=C/[C@@H](O)[C@H](CO[C@@H]1O[C@@H](COS(=O)(=O)O)[C@@H](O)[C@H](O)[C@@H]1OS(=O)(=O)O)NC(=O)CCCCCCCCCCCCCCC` had a negative logarithm of the IC50 (pIC50) of 5.92.
For `CCCCCCCCCCCCC/C=C/[C@@H](O)[C@H](CO[C@@H]1O[C@@H](CO)[C@@H](O)[C@H](O)[C@@H]1OS(=O)(=O)O)NC(=O)CCCCCCCCCCCCCCC` the value was 5.60; for `CCCCCCCCCCCCC/C=C/[C@@H](O)[C@H](CO[C@@H]1O[C@@H](COS(=O)(=O)O)[C@@H](O)[C@H](O)[C@@H]1O)NC(=O)CCCCCCCCCCCCCCC`, 4.92.

Source of the values: ChEMBL document CHEMBL1130175, “Sulfated galactocerebrosides as potential antiinflammatory agents” (J Med Chem, 1997).
